Molecules are shown by their SMILES.

Test [1] concerns the target T1, Carbonic anhydrase 4 (Bos taurus) (UniProt Q95323).
T1 sequence (whole entry): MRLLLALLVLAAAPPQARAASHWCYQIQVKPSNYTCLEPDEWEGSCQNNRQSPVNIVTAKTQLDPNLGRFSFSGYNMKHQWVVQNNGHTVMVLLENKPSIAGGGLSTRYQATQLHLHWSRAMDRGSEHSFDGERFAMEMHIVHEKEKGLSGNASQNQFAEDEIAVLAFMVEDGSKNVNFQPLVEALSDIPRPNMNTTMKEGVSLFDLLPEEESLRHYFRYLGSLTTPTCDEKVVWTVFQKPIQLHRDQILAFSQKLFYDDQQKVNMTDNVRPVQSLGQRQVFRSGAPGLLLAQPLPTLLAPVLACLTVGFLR
Briefly: In vitro carbonic anhydrase IV activation in bovine lung microsomes. The following applies: Microsome. In short, it runs like this:
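CA IV isolated from bovine lung microsomes and quantified by ethoxzolamide titration; used at 39 nM. 4-Nitrophenyl acetate hydrolysis initial rates followed at 400 nm, 25 °C, pH 7.40, substrate 2×10-2 to 1×10^-6 M. Activator preincubated with enzyme 15 min at room temperature. Dilutions down to 0.1 nM. Non-enzymatic rate subtracted. KA given as mean of at least three determinations.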

The species entered for test [2] is Homo sapiens. Briefly: (§1) Ex vivo carbonic anhydrase activation after 30 min incubation of human erythrocytes with 5 uM activator Histamine. Type of test: functional. In short, it runs like this:
(§2)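 Fresh human blood washed repeatedly with 5 mM Tris pH 7.40 and centrifuged; erythrocytes incubated with 5 µM activator at 37 °C with gentle stirring. Cells washed three times with buffer to remove unbound compound, lysed in distilled water and centrifuged. Lysate CA activity measured by 4-nitrophenyl acetate esterase assay at 400 nm. Buffer-only cells set as 100%.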

Test [3] is filed under the species Homo sapiens. As to the kind of experiment: (§3) Ex vivo carbonic anhydrase activation after 60 min incubation of human erythrocytes with 5 uM activator Histamine. Type of test: functional. A digest of the protocol:
as §2

In test [4] the target is Carbonic anhydrase 1 (Homo sapiens) (UniProt P00915). As to the kind of experiment: In vitro carbonic anhydrase activation in human cloned Carbonic anhydrase I (hCA I).
Test [5] concerns the target Carbonic anhydrase 2 (Homo sapiens) (UniProt P00918). As to the kind of experiment: In vitro carbonic anhydrase activation in human cloned Carbonic anhydrase II (hCA II).
The species named for test [6] is Homo sapiens. Described as §3. Type of test: functional. In short, it runs like this:
(§4)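 Freshly isolated human blood washed in Tris buffer (pH 7.40, 5 mM), erythrocytes incubated with 5 µM activator solution at 37 °C with gentle stirring; cells washed three times to remove unbound compound, lysed in distilled water, centrifuged; CA activity of lysate measured by 4-nitrophenyl acetate esterase assay (400 nm, pH 7.40, 25 °C). Untreated cells taken as 100%.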
This is another data set of the same source.

The species named for test [7] is Homo sapiens. The description is as §1. Type of test: functional. A digest of the protocol: as §4
The source holds these as a separate data set.

Chain of Carbonic anhydrase 1 (Homo sapiens) (P00915 2-261 limits assumed): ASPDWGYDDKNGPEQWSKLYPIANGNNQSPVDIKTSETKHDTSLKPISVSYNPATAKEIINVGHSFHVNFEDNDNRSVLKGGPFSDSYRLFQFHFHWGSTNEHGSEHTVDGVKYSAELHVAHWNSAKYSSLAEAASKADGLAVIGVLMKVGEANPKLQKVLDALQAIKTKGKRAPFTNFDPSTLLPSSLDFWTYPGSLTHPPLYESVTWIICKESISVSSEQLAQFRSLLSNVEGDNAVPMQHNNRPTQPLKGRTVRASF

For the molecule `Cc1ccccc1S(=O)(=O)NC(=O)N[C@@H](Cc1c[nH]cn1)C(=O)NCCC(=O)N[C@@H](Cc1c[nH]cn1)C(=O)O`, the KA in test [1] stood at 0.5 µM; in test [4], 0.03 µM; in test [5], 0.7 µM. The CA in the test listed under Homo sapiens [2] was found to be 180%; in the test listed under Homo sapiens [3], 211%.

In the case of `Cc1ccccc1S(=O)(=O)NC(=O)NCCC(=O)N[C@@H](Cc1c[nH]cn1)C(=O)NCCC(=O)N[C@@H](Cc1c[nH]cn1)C(=O)O`, the KA in test [1] is 0.008 µM; in test [4], 0.004 µM; in test [5], 0.02 µM. The CA in the test listed under Homo sapiens [6] is given as 267%; in the test listed under Homo sapiens [7] it was 236%.

For `O=C(CCNC(=O)[C@H](Cc1c[nH]cn1)NC(=O)CCNC(=O)NS(=O)(=O)c1ccc(F)cc1)N[C@@H](Cc1c[nH]cn1)C(=O)O`, the KA in test [1] came out at 0.005 µM; in test [4], 0.002 µM; in test [5], 0.01 µM. The CA in the test listed under Homo sapiens [2] is 254%; in the test listed under Homo sapiens [3], 283%.

`N=C(N)NCCC[C@H](NC(=O)NS(=O)(=O)c1ccc(F)cc1)C(=O)NCCC(=O)N[C@@H](Cc1c[nH]cn1)C(=O)O`: the KA in test [1] came to 0.2 µM; in test [4], 0.01 µM; in test [5], 1.2 µM. Further, the CA in the test listed under Homo sapiens [2] is 186%; in the test filed under Homo sapiens [3] it was 225%.

As for `NCCc1c[nH]cn1` [HISTAMINE], the CA in the test filed under Homo sapiens [6] is 130%; in the test listed under Homo sapiens [7], 121%. This molecule also came in with a KA in test [4] of 2 µM.

Consider `Cc1ccccc1S(=O)(=O)NC(=O)NCC(=O)N[C@@H](Cc1c[nH]cn1)C(=O)NCCC(=O)N[C@@H](Cc1c[nH]cn1)C(=O)O`, for which the KA in test [1] is 0.01 µM; in test [4] it was 0.005 µM; in test [5], 0.03 µM.

With `Cc1ccccc1S(=O)(=O)NC(=O)N[C@@H](C)C(=O)NCCC(=O)N[C@@H](Cc1c[nH]cn1)C(=O)O`, the KA was found to be 2.3 µM in test [1], 0.24 µM in test [4] and 13 µM in test [5].

With `Cc1ccccc1S(=O)(=O)NC(=O)N[C@@H](Cc1ccccc1)C(=O)N1CCC[C@H]1C(=O)NCCC(=O)N[C@@H](Cc1c[nH]cn1)C(=O)O`, the figures for the KA in test [1], in test [4] and in test [5] were 0.008 µM, 0.005 µM and 0.04 µM, respectively.

In the case of `Cc1ccccc1S(=O)(=O)NC(=O)N1CCC(C(=O)NCCC(=O)NC(Cc2c[nH]cn2)C(=O)O)CC1` (stereo not given), the KA in test [1] was 3.1 µM; in test [4], 0.13 µM; in test [5], 9 µM.

The values are drawn from ChEMBL document CHEMBL1135797, “Carbonic anhydrase activators: high affinity isozymes I, II, and IV activators, incorporating a beta-alanyl-histidine scaffold” (2002).
